Results from different studies.
IGF1R: Insulin-like growth factor 1 receptor (IGF1R, Homo sapiens, UniProt P08069)
IGF1R phosphorylated: Insulin-like growth factor 1 receptor, phosphorylated (IGF1R, Homo sapiens, UniProt P08069)

With `Nc1ncnc2occ(-c3ccc(NC(=O)Nc4cc(C(F)(F)F)ccc4F)cc3)c12` the remaining signal was 13% (IGF1R; cell-free assay; 20 µM).
The activity vs control of `Cc1ccc(C(=O)NCc2ccsc2)cc1C#Cc1cn(C(C)C)c2ncnc(N)c12` is reported as 136% (IGF1R phosphorylated; enzyme activity, inhibitor; 1 µM).
`CS(=O)(=O)N1CCCC(NC(=O)[C@H](CCC2CCCCC2)NC(=O)c2ccc(CNc3ncnc4c3nnn4-c3ccccc3)cc2)C1` (stereo partly drawn) gave a remaining binding of 100% (IGF1R; cell-free assay, competition with immobilised ligand; 0.1 µM).
`O=C1Nc2ccc(Cl)cc2C1=Cc1cc(Cl)c(O)c(Cl)c1` gave a remaining signal of 98.3% (IGF1R; cell-free assay; 0.5 µM).
For `CCS(=O)(=O)c1cc2cc(C[C@@](O)(CC(C)(C)c3ccc(F)cc3C(N)=O)C(F)(F)F)[nH]c2cn1`, the remaining binding was 100% (IGF1R; cell-free assay, competition with immobilised ligand; 1 µM).
`CCN(CC)CCNC(=O)c1c(C)[nH]c(/C=C2\C(=O)Nc3ccc(F)cc32)c1C` gave an inhibition of 4% (IGF1R; enzyme activity, inhibitor; 0.3 µM).
`CNC(=O)c1ccc(Nc2ncc(C(F)(F)F)c(NCc3nccnc3N(C)S(C)(=O)=O)n2)cc1` has a remaining binding of 84% (IGF1R; cell-free assay, competition with immobilised ligand; 0.1 µM).
For `CNc1cccc2cc(C(=O)Nc3ccc(C(=O)O)cc3)c(=O)[nH]c12`, the inhibition was 5.2% (IGF1R; enzyme activity, inhibitor; 10 µM).
`COc1cc(Nc2c(C#N)cnc3cc(OCCCN4CCN(C)CC4)c(OC)cc23)c(Cl)cc1Cl` has a remaining signal of 91.5% (IGF1R; cell-free assay; 0.5 µM).
For `CN1CC(Oc2cnc(C#N)cc2-c2ccn3nc(NC(=O)C4CC4)cc3c2)C1`, the inhibition was -13% (IGF1R phosphorylated; enzyme activity, inhibitor; 1 µM).
`C=CC(=O)Nc1cc(Nc2nccc(Nc3cc(Cl)c(F)cc3C(C)(C)O)n2)c(OC)cc1N1CC[C@@H](N(C)C)C1` has an inhibition of 35% (IGF1R; enzyme activity, inhibitor; 1 µM).
With `C[C@@H](c1cccc(C#N)c1)n1cc(Cl)cc(C(N)=O)c1=N` the remaining binding was 96% (IGF1R; cell-free assay, competition with immobilised ligand; 1 µM).
With `CNCc1ccc(-c2cc(-c3nc(-c4ccc(S(=O)(=O)C(C)C)cc4)cnc3N)on2)cc1` the inhibition was 0% (IGF1R; enzyme activity, inhibitor; 0.4 µM).
For `O=C(CSc1nc2nccnc2c(=O)n1CCc1ccccc1)Nc1nccs1`, the inhibition was 12% (IGF1R; enzyme activity, inhibitor; 10 µM).
With `COc1cc2nccc(Oc3ccc(NC(=O)c4c5n(n(-c6ccc(F)cc6)c4=O)CCCC5)cc3)c2cc1OC` the inhibition was 16% (IGF1R; enzyme activity, inhibitor; 0.1 µM).
For `CCCS(=O)(=O)Nc1ccc(F)c(C(=O)c2c[nH]c3ncc(-c4ccc(Cl)cc4)cc23)c1F`, the inhibition was less than 10% (IGF1R; enzyme activity, inhibitor; 1 µM).
`Cc1cc(NC(=O)c2cccc3cc(-c4cccc5[nH]nc(N)c45)ccc23)ccc1F` has an activity vs control of 100% (IGF1R phosphorylated; enzyme activity, inhibitor; 0.1 µM).
`Nc1c(C(=O)NCc2ccc(C(=O)NCCCC3CCCCC3)cc2)cnn1-c1ccccc1` gave a remaining binding of 98% (IGF1R; cell-free assay, competition with immobilised ligand; 0.1 µM).
`COc1cc2ncnc(Nc3ccc(Oc4ccccc4)c(C)c3C)c2cc1OC` has an inhibition of 2% (IGF1R; enzyme activity, inhibitor; 1 µM).
`O=C1NC(=O)c2cc(Nc3ccc(F)cc3)c(Nc3ccc(F)cc3)cc21` gave a remaining signal of 102% (IGF1R; cell-free assay; 0.5 µM).
For `O=C(NCc1ncc(C(F)(F)F)cc1Cl)c1ccc2c(c1)C1(CCS(=O)(=O)CC1)[C@@H](C1CC1)N2S(=O)(=O)c1ccc(F)cc1`, the remaining binding was 88% (IGF1R; cell-free assay, competition with immobilised ligand; 1 µM).
